bIAP inhibitor = blocks bovine intestinal alkaline phosphatase activity; purified bovine IAP, CDP-star luminescence, 30 min; inhibition, % at 20 µM; 190,000 tested, under 10 active;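 active = over 50% inhibition of intestinal alkaline phosphatase at 20 µM in the single-dose screen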
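Assay system: bovine IAP enzyme; medium: DEA buffer 100 mM, pH 9.8, with MgCl2 1.0 mM, ZnCl2 0.02 mM; doses: 20 µM single dose; incubation: enzyme reaction for 30 min at room temperature; detection: CDP-star luminescence signal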
bIAP activator = increases bovine intestinal alkaline phosphatase activity; purified bovine IAP, CDP-star luminescence, 30 min; stronger effect = higher value; fold of DMSO-control signal, blank-subtracted; activation factor at 20 µM; actives 0.17% (n = 200,000); AID 1016;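 active = activation factor of 2 or more at 20 µM, a signal rise over negative controls twice the positive control's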
hIAP act = human IAP activation | AID 2524 | actives 0.16% (n = 330,000) | P09923 | activation factor at 10 µM | purified human IAP, CDP-Star luminescence, 30 min; stronger effect = higher value; 1 = vehicle-only enzyme, 0 = enzyme-free background;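 active = activation factor of the enzyme at least 2-fold when tested at 20 µM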
Target sequence (P09923 whole entry, looked up): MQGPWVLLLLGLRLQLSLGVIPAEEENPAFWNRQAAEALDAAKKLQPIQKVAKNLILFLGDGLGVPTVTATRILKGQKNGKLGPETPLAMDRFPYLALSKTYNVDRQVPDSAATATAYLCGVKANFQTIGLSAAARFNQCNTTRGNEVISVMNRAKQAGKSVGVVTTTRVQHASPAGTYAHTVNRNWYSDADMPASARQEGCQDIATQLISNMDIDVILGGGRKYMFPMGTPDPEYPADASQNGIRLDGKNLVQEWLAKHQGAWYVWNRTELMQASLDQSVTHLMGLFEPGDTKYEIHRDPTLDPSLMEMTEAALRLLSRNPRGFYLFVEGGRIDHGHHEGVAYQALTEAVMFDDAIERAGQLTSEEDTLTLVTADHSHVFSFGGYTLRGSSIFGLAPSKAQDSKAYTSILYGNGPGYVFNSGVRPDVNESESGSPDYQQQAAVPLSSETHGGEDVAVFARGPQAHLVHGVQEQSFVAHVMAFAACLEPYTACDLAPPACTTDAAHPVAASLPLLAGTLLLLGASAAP
hIAP inh = blocks human intestinal alkaline phosphatase; P09923; purified IAP, CDP-Star luminescence, 30 min; actives 0.12% (n = 330,000); inhibition, % at 10 µM;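 active = inhibition reaching a set limit with compound at 10 µM in the primary screen, cut at about 35% in these data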
mIAP inh = mouse IAP inhibition. actives 0.2% (n = 330,000). purified mouse IAP, CDP-Star luminescence, 30 min. inhibition, % at 10 µM;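 active = inhibition of at least 40% at 10 µM in the primary screen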
mIAP act = mouse IAP activation; muIAP, CDP-Star luminescence, 30 min; stronger effect = higher value; 1 = vehicle-only enzyme signal, 0 = enzyme-free wells; activation factor at 10 µM; actives 0.24% (n = 330,000); AID 2805;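 active = activation factor of at least 2 at 20 µM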
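Assay system: mouse IAP enzyme; reagent: chemiluminescent substrate CDP-Star; dosing: test compounds delivered from DMSO solution; schedule: 30 min at room temperature; measured by: luminescence from enzymatic CDP-Star hydrolysis; controls: DMSO-only wells and no-enzyme negative control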
mIAP inh conf = mouse IAP inhibition confirmation. AID 434971. actives 4.7% (n = 11,000). purified mouse IAP, CDP-Star luminescence, 30 min. inhibition, % at 10 µM. shares compounds with mIAP inh;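 active = inhibition of at least 40% at 10 µM in either of the two replicates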
A number is an active result; – = inactive; · = not tested or not shown. This is a sample that favours compounds with a hit; in the whole collection about 0.79% have one here.

SMILES	bIAP inhibitor	bIAP activator	hIAP act	hIAP inh	mIAP inh	mIAP act	mIAP inh conf
COc1ccc(NC(=O)NC2(C)CCS(=O)(=O)C2)cc1 (configuration not stated)	·	·	–	–	–	–	·
O=C1/C(=C/c2ccc(O)c(O)c2)SC(=S)N1Nc1ccccc1	·	–	·	·	·	·	·
O=C(COC(=O)c1ccc(Br)o1)Nc1ncc([N+](=O)[O-])s1	·	·	–	–	61	–	59
C[C@H]1CN([C@@H](C)CO)C(=O)c2cc(NC(=O)Nc3cccc4ccccc34)ccc2O[C@@H]1CN(C)Cc1ccc(-c2ccccc2)cc1	·	·	–	–	–	3.88	–
O=C(NNC(=S)NC(=O)c1cccs1)c1ccc(O)cc1	·	·	–	–	60	–	64
O=C(c1c(O)cc(O)cc1O)C1c2c(cc(O)c3c2O[C@H](c2ccc(O)cc2)[C@@H](O)C3)OC1c1ccc(O)cc1 (some centres not stated)	·	·	–	–	58.5	–	46.9
CN(C)c1ccc(-c2nc3ccccc3n2C)cc1	–	–	–	–	–	–	·
COc1cc(/C=N/NC(=O)c2cc(O)cc(O)c2)ccc1OC(=O)c1ccccc1	·	·	–	–	49.8	–	57.1
CC/C(C)=N/Nc1nc2c(c(=O)[nH]c(=O)n2C)n1CCc1ccccc1	–	–	–	–	41	–	47
O=C(/C=C/c1ccc(O)c(O)c1)OC(Cc1ccc(O)c(O)c1)C(=O)O (configuration not stated)	·	·	–	–	77	–	78
CC(C)OC(=O)c1sc2nc(-c3ccccc3)ccc2c1N	–	–	–	–	–	–	·
O=C(CNc1cccc(Cl)c1)NNC(=S)NCc1ccccc1	–	–	–	–	–	–	·
O=C(Nc1cccc(F)c1)Nc1cccc(Cl)c1	·	·	–	–	–	3.6	–
Cc1ccc(F)c(NC(=O)c2c(-c3ccccc3)noc2C)c1	·	·	–	–	–	–	·
O=C(N/N=C/c1ccc([N+](=O)[O-])o1)c1ccncc1	·	·	–	–	43.3	–	48.0
O=C(Nc1ccc(S(=O)(=O)N2CCCC2)cc1)C1CC(=O)N(CCc2ccc(F)cc2)C1 (configuration not stated)	·	·	–	–	–	–	·
N#CC1=C(S)N(c2ccccc2)C(c2ccc(-c3ccc(Cl)c(Cl)c3)o2)NC1=O (configuration not stated)	·	·	–	–	–	–	·
O=C(N/N=C/c1cccc(O)c1)c1cc(-c2ccccc2)nc2ccccc12	·	·	–	–	–	–	·
CC(=O)Nc1ccc(S(=O)(=O)NC2CC(=O)N(c3ccc(C)cc3)C2)cc1 (configuration not stated)	·	·	–	–	–	–	·
O=C(CNS(=O)(=O)c1ccc([N+](=O)[O-])cc1)N/N=C/c1ccc(O)cc1O	·	·	–	–	40	–	42
CC(=O)c1ccccc1OCc1ccc(S(=O)(=O)Cc2ccccc2)cc1	·	·	–	–	–	–	·
CC(=O)Nc1cccc(NC=C(C#N)C#N)c1	–	–	–	–	–	–	·
O=C(Nc1cccc(-c2cccc(F)c2)c1)C1CCN(CC2CCOC2)CC1 (configuration not stated)	·	·	–	–	–	–	·
Cc1nn(Cc2ccc(Cl)c(Cl)c2)c(C)c1NC(=O)c1cn(-c2ccccc2)nc1-c1ccccc1	–	–	–	–	–	2.93	–
CCCC1=NN2C(=N)/C(=C\c3ccc(SCc4ccco4)o3)C(=O)N=C2S1	–	–	–	–	57	–	70
SMILES	bIAP inhibitor	bIAP activator	hIAP act	hIAP inh	mIAP inh	mIAP act	mIAP inh conf
NS(=O)(=O)c1ccc(Nc2nc(-c3ccc(O)cc3O)cs2)cc1	–	–	–	–	40	–	60
COc1ccc(C(=O)NCC(=O)OCC(=O)c2ccc3c(c2)NC(=O)CO3)cc1	–	–	–	–	–	–	·
CCOC(=O)C1=CNS(=O)(=O)NC1c1ccccc1 (configuration not stated)	·	·	·	·	–	–	·
Cn1nc(OC(=O)Nc2cccc(Cl)c2)cc1C(F)(F)F	–	–	–	–	–	3.4	–
COC1=C/C(=C/c2c(N)n3c(nc2=O)sc2cc(S(C)(=O)=O)ccc23)C=CC1=O	·	·	–	–	–	–	·
Cc1ccc(C2C(C#N)=C(N)SC(N)=C2C#N)o1	–	–	–	–	44	–	45
Oc1cccc(O)c1O	·	·	–	–	52.1	–	57.9
CC1=NN(c2ccccc2)C(=O)/C1=C\C=C1/N(C)c2ccccc2C1(C)C	–	–	–	–	–	–	·
O=C(Nc1ccc(OC(F)F)cc1)Nc1cccc(C(F)(F)F)c1	–	–	–	–	–	3.2	–
O=C(Nc1ccccc1)Nc1cc(Cl)cc(Cl)c1	–	–	–	–	–	4.8	–
Cc1cccc(Nc2nc(-c3ccc(O)c(O)c3)cs2)n1	·	·	–	–	–	–	·
C=C[C@@H]1c2cc(C)ccc2N(S(=O)(=O)c2ccc(C)cc2)[C@H](c2ccccc2)C1(C#N)S(=O)(=O)c1ccccc1 (some centres not stated)	·	·	–	–	–	–	·
O=C1/C(=C/c2ccc(F)cc2)SC(=S)N1N1CCOCC1	·	·	–	–	–	–	·
COc1ccc(Br)cc1/C=c1\sc2nc(-c3ccco3)nn2c1=O	–	–	–	–	60	–	70
CC(C)=CCC/C(C)=C/CNC(=O)C[C@H]1C[C@H](C(=O)N2CCOCC2)[C@@]2(CCC3CCCC3)c3[nH]c4cc(CCC(=O)N(C)C)ccc4c3CCN2C1=O	·	·	·	·	–	–	·
O=C(NCc1ccc2c(c1)OCO2)Nc1cccc(Cl)c1	·	·	–	–	–	–	·
O=C(N/N=C/c1ccc([N+](=O)[O-])o1)c1ccccc1NS(=O)(=O)c1cccs1	·	·	–	–	53.4	–	62.5
C(=Nc1cccc2c(N=Cc3ccco3)cccc12)c1ccco1	–	–	–	–	48	–	41
C[C@H](CO)N1C[C@H](C)[C@H](CN(C)Cc2ccccc2)Oc2c(NC(=O)Nc3ccc(F)cc3)cccc2C1=O	·	·	–	–	–	–	·
CCOC(=O)c1ccc(NC(=O)c2nc[nH]c2C(=O)NCCCCNC(=O)c2[nH]cnc2C(=O)Nc2ccc(C(=O)OCC)cc2)cc1	·	·	–	–	–	–	·
CC(=O)Nc1ccc(NC(=O)Nc2cccc(Cl)c2)cc1	·	·	–	–	–	–	·
COC(=O)CN=Cc1c(O)n(-c2ccc(Cl)cn2)c(=O)c2ccccc12	–	–	–	–	–	–	·
COc1ccc(OC)c(NC(=O)C2CCN(Cc3cnn(-c4ccccc4)c3-n3cccc3)CC2)c1	–	–	–	–	–	–	·
CCN(CC(=O)Nc1cccc(F)c1)Cc1nc2ccccc2c(=O)[nH]1	–	–	–	–	–	–	·
O=C(N/N=C/c1ccc(OC(=O)c2ccccc2Cl)cc1)c1cc(O)cc(O)c1	·	·	–	–	47.0	–	60.8
Cc1nc(N)sc1-c1csc(Nc2ccc(S(N)(=O)=O)cc2)n1	·	·	–	–	66.9	–	68.1

Bioassay records (PubChem BioAssay)
